Calls of active or inactive are those of the source.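 How the source made its calls, unless noted: active means viability at or below 30% in both replicate assays; inconclusive means viability at or below 30% in just one of the two assays; inactive means the rest.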

Assay [1] can be described thus: SK-BR-3 cell growth inhibitors, pilot screen, 24 h, human (AID 572;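 active means viability at or below 10% of carrier control in both of two separate runs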;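 further: compound exposure lasted between 18 and 24 h rather than exactly 24 h; 100% = carrier-treated control wells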). The conditions noted are these: SK-BR-3 viability, CellTiter-Glo luminescence, at 10 µM, stronger effect = lower value. On the technique in general: ATP-based viability assays read luminescence as a measure of living cells.
The nature of assay [2]: HUVEC growth inhibition – cell-based, human, primary screen (AID 575).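 Further: 100% = median of untreated cell wells with 0.1% DMSO on each plate.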 The conditions noted are these: HUVEC proliferation, CellTiter-Glo luminescence, 72 h; at 10 µM; stronger effect = lower value. An outline of the steps:
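Assay system: Primary human umbilical vein endothelial cells | Quantity: 1250 cells per well | Medium: Supplemented EBM, 2% fetal bovine serum | Detection: CellTiter-Glo luminescence measuring cellular ATP | Read-out: % viability vs DMSO wells | Plate: Collagen-coated 384-well format | Times: 72 h exposure, 37 °C, 5% CO2, 30 min RT equilibration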

A short description of assay [3]: growth inhibitors of H69AR lung tumor, primary screen, human, duplicate replicates (AID 580;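 active means viability at or under a set limit in both replicates, limit being median viability minus 3 SD, cut at about 48% in these data, passing the limit was not always enough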;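 further: 100% = mean luminescence of untreated wells and 0% = no signal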). Particulars: H69AR lung tumor cells viability, ATP luminescence, 72 h; at 10 µM; stronger effect = lower value.
Assay [4] is described as follows: reversal of MRP1-mediated doxorubicin resistance, pilot screen, H69AR cells, doxorubicin co-treatment (AID 601;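 active means viability loss from added drug above about 55%, and viability with drug at most 40%, in both replicates, limit read from the data, passing the limit was not always enough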). The conditions noted are these: CellTiter-Glo, 72 h, at 10 µM; for differential viability (reversal): stronger effect = higher value.
Assay [5] is described as follows: 384-well plate pilot, post-Golgi transport modulator project, inhibition of yeast transport mutant growth (AID 636; in the data active means inhibition above about 31%). Particulars: absorbance 615 nm, about 18 h, stronger effect = higher value.
Assay [6] can be described thus: growth suppression of yeast trafficking mutant, preliminary HTS, modulators of trafficking downstream of Golgi apparatus project, 1536-format plate, OD 615 nm (AID 637; in the data active means inhibition above about 30%). Particulars: yeast transport mutant growth, absorbance 615 nm, 18 h; stronger effect = higher value.
Where [7] appears, read: H69AR cells + 2 uM doxorubicin, measured here: viability with 2 uM doxorubicin, stronger effect = lower value.
The mark [8] stands for this setting: H69AR cells, compound alone cytotoxicity.

For orientation: viability means a read-out of living cells in per cent, often relative to untreated cells. In general, inhibition refers to the change of the read-out against control, counted positive when it falls. `CS(=O)(=O)N(CC(=O)N1CCc2ccccc2C1)c1ccc2c(c1)OCO2`: the viability is 129% (inactive) in assay [1]; 102% (inactive) in assay [2]; 102% (inactive) in assay [3]; 87.8% in assay [4] (setting [7]); 102% in assay [4] (setting [8]). Moreover, the differential viability (reversal) in assay [4] (H69AR cells + 2 uM doxorubicin) is 14.2% (inactive). Moreover, the inhibition in assay [5] was -1.04% (inactive); in assay [6], 2.13% (inactive).

On to `Cc1cc(C(=O)COC(=O)CCc2nc3ccccc3s2)c(C)n1C`, for which the viability in assay [1] is 94% (inactive); in assay [2], 116% (inactive); in assay [3], 101% (inactive); in assay [4] (setting [7]) it was 107%; in assay [4] (setting [8]) it was 101%. The differential viability (reversal) in assay [4] (H69AR cells + 2 uM doxorubicin) is -5.69% (inactive). For the same compound, the inhibition in assay [5] is -3.7% (inactive); in assay [6], -5.09% (inactive).

Regarding `C/C(=C\c1ccco1)C1C(C#N)=C(N)OC2=C1C(=O)CC(C)(C)C2` (centres undefined), the viability was 110% (inactive) in assay [1]; 108% (inactive) in assay [2]; 80.1% (inactive) in assay [3]; 89.2% in assay [4] (setting [7]); 80.1% in assay [4] (setting [8]). Moreover, the differential viability (reversal) in assay [4] (H69AR cells + 2 uM doxorubicin) is -9.17% (inactive). Besides, the inhibition in assay [5] was -7.43% (inactive); in assay [6] it was 1.09% (inactive).

As for `CN1CCN(S(=O)(=O)c2ccc(NC(=O)Nc3cccc(Cl)c3)cc2)CC1`, the viability was 96% (inactive) in assay [1]; 4.34% (active) in assay [2]; 65% (inactive) in assay [3]; 73.8% in assay [4] (setting [7]); 65% in assay [4] (setting [8]). The differential viability (reversal) in assay [4] (H69AR cells + 2 uM doxorubicin) was -8.79% (inactive). The inhibition is -3.6% (inactive) in assay [5] and 1.31% (inactive) in assay [6].

As to `CCOc1nc(NCCC2=CCCCC2)nc(N2CCOCC2)n1`, the viability in assay [1] was 102% (inactive); in assay [2], 95.8% (inactive); in assay [3], 96.7% (inactive); in assay [4] (setting [7]) it was 82.1%; in assay [4] (setting [8]) it was 96.7%. Also, the differential viability (reversal) in assay [4] (H69AR cells + 2 uM doxorubicin) was 14.6% (inactive). For the same compound, the inhibition in assay [5] was -3.33% (inactive); in assay [6], 1.64% (inactive).

Regarding `COc1ccc(C(O)C(CN2CCOCC2)c2ccccc2)cc1F` (centres undefined), the viability in assay [1] was 107% (inactive); in assay [2], 109% (inactive); in assay [3], 103% (inactive); in assay [4] (setting [7]) it was 97.8%; in assay [4] (setting [8]), 103%. The differential viability (reversal) in assay [4] (H69AR cells + 2 uM doxorubicin) is 4.89% (inactive). The inhibition was -0.26% (inactive) in assay [5] and 1.64% (inactive) in assay [6].

With `CCN1C(=O)C2(C(C#N)=C(N)Oc3n[nH]c(C(C)C)c32)c2ccccc21` (centres undefined), the viability in assay [1] is 113% (inactive); in assay [2], 103% (inactive); in assay [3], 89.2% (inactive); in assay [4] (setting [7]), 90.2%; in assay [4] (setting [8]), 89.2%. For the same compound, in assay [4] (H69AR cells + 2 uM doxorubicin), the differential viability (reversal) is -1.03% (inactive). For the same compound, the inhibition was -8.9% (inactive) in assay [5] and -0.81% (inactive) in assay [6].

For the compound `O=C(CN1CCN(c2nc(-c3ccc(F)cc3)cs2)CC1)NCc1ccc2c(c1)OCO2`, the viability is 175% (inactive) in assay [1]; 69% (inactive) in assay [2]; 91.2% (inactive) in assay [3]; 75.2% in assay [4] (setting [7]); 91.2% in assay [4] (setting [8]). For the same compound, in assay [4] (H69AR cells + 2 uM doxorubicin), the differential viability (reversal) is 15.9% (inactive). Also, the inhibition in assay [5] was -6.49% (inactive); in assay [6], 13.5% (inactive).

For `Cc1cc(C(=O)Nc2c(F)cc(F)cc2Br)no1`, the viability in assay [1] is 99% (inactive); in assay [2], 91.9% (inactive); in assay [3], 98.2% (inactive); in assay [4] (setting [7]) it was 98.4%; in assay [4] (setting [8]), 98.2%. The differential viability (reversal) in assay [4] (H69AR cells + 2 uM doxorubicin) was -0.16% (inactive). Further, the values for the inhibition in assay [5] and in assay [6] were -6.16% (inactive) and 4.03% (inactive), respectively.

Regarding `OC[C@H]1O[C@@H](n2cnc3c(Nc4ccccc4)ncnc32)[C@H](O)[C@@H]1O`, the viability in assay [1] is 95% (inactive); in assay [2], 71.9% (inactive); in assay [3], 84.4% (inactive); in assay [4] (setting [7]), 82.1%; in assay [4] (setting [8]), 84.4%. Besides, the differential viability (reversal) in assay [4] (H69AR cells + 2 uM doxorubicin) is 2.24% (inactive). Also, the inhibition in assay [5] is -2.34% (inactive); in assay [6], 1.17% (inactive).

Take `CCCCC[C@H](O)/C=C/[C@@H]1[C@@H](CCCCCCC(=O)O)[C@@H](O)C[C@H]1O`: the viability in assay [1] is 113% (inactive); in assay [2], 89.6% (inactive); in assay [3] it was 103% (inactive); in assay [4] (setting [7]), 93.6%; in assay [4] (setting [8]), 103%. The differential viability (reversal) in assay [4] (H69AR cells + 2 uM doxorubicin) is 9.71% (inactive). Also, the inhibition was 0.26% (inactive) in assay [5] and 2.33% (inactive) in assay [6].

With `CCN(CC)CCCN1C(=O)C(O)=C(C(C)=O)C1c1cccc(OC)c1` (centres undefined), the viability in assay [1] was 97% (inactive); in assay [2] it was 101% (inactive); in assay [3], 93% (inactive); in assay [4] (setting [7]) it was 87.3%; in assay [4] (setting [8]), 93%. Besides, in assay [4] (H69AR cells + 2 uM doxorubicin), the differential viability (reversal) was 5.69% (inactive). For the same compound, the inhibition in assay [5] was -3.51% (inactive); in assay [6] it was -2.73% (inactive).

For `CC1(C)Cc2c(c(=S)nc(-c3ccccc3)n2CCO)CO1`, the viability in assay [1] was 111% (inactive); in assay [2], 106% (inactive); in assay [3] it was 87.6% (inactive); in assay [4] (setting [7]), 91.9%; in assay [4] (setting [8]), 87.6%. Besides, in assay [4] (H69AR cells + 2 uM doxorubicin), the differential viability (reversal) was -4.25% (inactive). In addition, the inhibition was -1.43% (inactive) in assay [5] and -6.72% (inactive) in assay [6].

`CC(C)NC(=O)Nc1cccs1`: the viability was 115% (inactive) in assay [1]; 99.5% (inactive) in assay [2]; 92.1% (inactive) in assay [3]; 95.6% in assay [4] (setting [7]); 92.1% in assay [4] (setting [8]). Also, the differential viability (reversal) in assay [4] (H69AR cells + 2 uM doxorubicin) is -3.51% (inactive). Also, the inhibition in assay [5] is 2.47% (inactive); in assay [6] it was -0.82% (inactive).

Turning to `CC(c1ccco1)N(Cc1ccco1)C(=O)Nc1ccccc1` (centres undefined), the viability in assay [1] was 108% (inactive); in assay [2] it was 76.3% (inactive); in assay [3] it was 91.2% (inactive); in assay [4] (setting [7]) it was 67.6%; in assay [4] (setting [8]) it was 91.2%. Moreover, the differential viability (reversal) in assay [4] (H69AR cells + 2 uM doxorubicin) was 23.7% (inactive). In addition, the results for the inhibition in assay [5] and in assay [6] were 1.69% (inactive) and 6.72% (inactive), respectively.

For `COC(=O)c1ccccc1NC(=O)c1cnc2sccn2c1=O`, the viability in assay [1] is 110% (inactive); in assay [2], 87.9% (inactive); in assay [3], 104% (inactive); in assay [4] (setting [7]), 95.5%; in assay [4] (setting [8]) it was 104%. Further, the differential viability (reversal) in assay [4] (H69AR cells + 2 uM doxorubicin) is 8.43% (inactive). In addition, the inhibition is -3.6% (inactive) in assay [5] and -0.91% (inactive) in assay [6].

`Cc1ccc2nc3c(cc2c1)CN(Cc1ccco1)C(=NCC1CCCO1)S3` (centres undefined): the viability in assay [1] was 100% (inactive); in assay [2], 65.6% (inactive); in assay [3], 7.64% (active); in assay [4] (setting [7]) it was 9.57%; in assay [4] (setting [8]), 7.64%. Besides, in assay [4] (H69AR cells + 2 uM doxorubicin), the differential viability (reversal) was -1.93% (inactive). Also, the inhibition is 9.33% (inactive) in assay [5] and -0.18% (inactive) in assay [6].

Regarding `COc1ccc(-c2nnc(SCc3nnc(-c4ccc(Cl)cc4)o3)n2-c2ccccc2)cc1`, the viability is 73% (inactive) in assay [1]; 55.6% (inactive) in assay [2]; 84.3% (inactive) in assay [3]; 80% in assay [4] (setting [7]); 84.3% in assay [4] (setting [8]). For the same compound, the differential viability (reversal) in assay [4] (H69AR cells + 2 uM doxorubicin) was 4.27% (inactive). Also, the inhibition in assay [5] was -2.27% (inactive); in assay [6] it was 15.4% (inactive).
